# Experimental data from ChEMBL document CHEMBL4689842, “EUbOPEN Chemogenomics Library wave 1” (2021).
# Experiments:
# Format in all cases: toxicity, cell-based
# [1] = system: Fibroblast; experiment: Multiplex assay against human fibroblast
# In short: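 Tubulin, mitochondrial-mass and membrane-permeability phenotypes are per cents of healthy-nucleus cells. Cells were gated by CellPathfinder machine learning into Hoechst high-intensity objects or normal cells, normal cells into healthy, pyknosed or fragmented nuclei, and pyknosed cells into mitotic or apoptotic. Before that, live cells stained at seeding with Hoechst33342, BioTracker Green Microtubule Cytoskeleton Dye, MitoTracker Red and Annexin V Alexa Fluor 680 were imaged on a CQ1 microscope at 37°C and 5% CO2 after compound addition.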
# [2] = system: HEK-293T; experiment: Incucyte cell viability with HEK293T; conditions: human, 10 µM, compound concentration 10 uM; also: filed as whole numbers so only -1 and 0 and 1 occur
# [3] = system: U2OS; experiment: Incucyte cell viability with U2OS; conditions: human, 10 µM, compound concentration 10 uM; also: filed as whole numbers so only -1 and 0 and 1 occur
# [4] = 12 h, 1 µM, compound concentration 1 uM, replicate 1
# [5] = 12 h, 1 µM, compound concentration 1 uM, replicate 2
# [6] = 12 h, 10 µM, compound concentration 10 uM, replicate 1
# [7] = 12 h, 10 µM, compound concentration 10 uM, replicate 2
# [8] = 24 h, 1 µM, compound concentration 1 uM, replicate 1
# [9] = 24 h, 1 µM, compound concentration 1 uM, replicate 2
# [10] = 24 h, 10 µM, compound concentration 10 uM, replicate 1
# [11] = 24 h, 10 µM, compound concentration 10 uM, replicate 2
# [12] = 48 h, 1 µM, compound concentration 1 uM, replicate 1
# [13] = 48 h, 1 µM, compound concentration 1 uM, replicate 2
# [14] = 48 h, 10 µM, compound concentration 10 uM, replicate 1
# [15] = 48 h, 10 µM, compound concentration 10 uM, replicate 2
# [16] = 6 h, replicate number 1, timepoint 6 hours
# [17] = 12 h, replicate number 1, timepoint 12 hours
# [18] = 18 h, replicate number 1, timepoint 18 hours
# [19] = 24 h, replicate number 1, timepoint 24 hours
smiles,measurement,setting,value
Cc1nc(Cc2cccc(C(F)(F)F)c2)sc1-c1ccc(C(N)=O)nc1 [TP-024n],Population Apoptotic (%),[1]; [4],59%
same,Population Fragmented Nuclei (%),[1]; [4],16%
same,Population Healthy Nuclei (%),[1]; [4],45%
same,Population Hoechst High Intensity Objects (%),[1]; [4],11%
same,Population Membrane Permeable-Phenotype (%),[1]; [4],23%
same,Population Mitochondria Different-Phenotype (%),[1]; [4],3%
same,Population Mitotic Cells (%),[1]; [4],40%
same,Population Normal (%),[1]; [4],88%
same,Population Pyknosed Nuclei (%),[1]; [4],37%
same,Population Tubulin-Different-Phenotype (%),[1]; [4],33%
same,Total Cell Count,[1]; [4],125
same,Population Apoptotic (%),[1]; [5],50%
same,Population Fragmented Nuclei (%),[1]; [5],0%
same,Population Healthy Nuclei (%),[1]; [5],94%
same,Population Membrane Permeable-Phenotype (%),[1]; [5],2%
same,Population Mitochondria Different-Phenotype (%),[1]; [5],18%
same,Population Mitotic Cells (%),[1]; [5],50%
same,Population Pyknosed Nuclei (%),[1]; [5],5%
same,Population Tubulin-Different-Phenotype (%),[1]; [5],16%
same,Total Cell Count,[1]; [5],130
same,Population Apoptotic (%),[1]; [6],63%
same,Population Fragmented Nuclei (%),[1]; [6],25%
same,Population Healthy Nuclei (%),[1]; [6],37%
same,Population Hoechst High Intensity Objects (%),[1]; [6],14%
same,Population Membrane Permeable-Phenotype (%),[1]; [6],2%
same,Population Mitochondria Different-Phenotype (%),[1]; [6],16%
same,Population Mitotic Cells (%),[1]; [6],36%
same,Population Normal (%),[1]; [6],86%
same,Population Pyknosed Nuclei (%),[1]; [6],36%
same,Population Tubulin-Different-Phenotype (%),[1]; [6],67%
same,Total Cell Count,[1]; [6],150
same,Population Apoptotic (%),[1]; [7],66%
same,Population Fragmented Nuclei (%),[1]; [7],17%
same,Population Healthy Nuclei (%),[1]; [7],67%
same,Population Hoechst High Intensity Objects (%),[1]; [7],4%
same,Population Membrane Permeable-Phenotype (%),[1]; [7],9%
same,Population Mitochondria Different-Phenotype (%),[1]; [7],21%
same,Population Mitotic Cells (%),[1]; [7],33%
same,Population Normal (%),[1]; [7],95%
same,Population Pyknosed Nuclei (%),[1]; [7],14%
same,Population Tubulin-Different-Phenotype (%),[1]; [7],11%
same,Total Cell Count,[1]; [7],44
same,Population Apoptotic (%),[1]; [8],46%
same,Population Fragmented Nuclei (%),[1]; [8],17%
same,Population Healthy Nuclei (%),[1]; [8],51%
same,Population Hoechst High Intensity Objects (%),[1]; [8],11%
same,Population Membrane Permeable-Phenotype (%),[1]; [8],31%
same,Population Mitochondria Different-Phenotype (%),[1]; [8],1%
same,Population Mitotic Cells (%),[1]; [8],53%
same,Population Normal (%),[1]; [8],88%
same,Population Pyknosed Nuclei (%),[1]; [8],32%
same,Population Tubulin-Different-Phenotype (%),[1]; [8],29%
same,Total Cell Count,[1]; [8],113
same,Population Apoptotic (%),[1]; [9],50%
same,Population Fragmented Nuclei (%),[1]; [9],5%
same,Population Healthy Nuclei (%),[1]; [9],91%
same,Population Hoechst High Intensity Objects (%),[1]; [9],5%
same,Population Membrane Permeable-Phenotype (%),[1]; [9],1%
same,Population Mitochondria Different-Phenotype (%),[1]; [9],7%
same,Population Mitotic Cells (%),[1]; [9],50%
same,Population Normal (%),[1]; [9],95%
same,Population Pyknosed Nuclei (%),[1]; [9],3%
same,Population Tubulin-Different-Phenotype (%),[1]; [9],15%
same,Total Cell Count,[1]; [9],126
same,Population Apoptotic (%),[1]; [10],64%
same,Population Fragmented Nuclei (%),[1]; [10],19%
same,Population Healthy Nuclei (%),[1]; [10],57%
same,Population Hoechst High Intensity Objects (%),[1]; [10],13%
same,Population Membrane Permeable-Phenotype (%),[1]; [10],5%
same,Population Mitochondria Different-Phenotype (%),[1]; [10],12%
same,Population Mitotic Cells (%),[1]; [10],35%
same,Population Normal (%),[1]; [10],86%
same,Population Pyknosed Nuclei (%),[1]; [10],23%
same,Population Tubulin-Different-Phenotype (%),[1]; [10],58%
same,Total Cell Count,[1]; [10],152
same,Population Apoptotic (%),[1]; [11],44%
same,Population Fragmented Nuclei (%),[1]; [11],14%
same,Population Healthy Nuclei (%),[1]; [11],58%
same,Population Hoechst High Intensity Objects (%),[1]; [11],2%
same,Population Membrane Permeable-Phenotype (%),[1]; [11],25%
same,Population Mitochondria Different-Phenotype (%),[1]; [11],32%
same,Population Mitotic Cells (%),[1]; [11],55%
same,Population Normal (%),[1]; [11],97%
same,Population Pyknosed Nuclei (%),[1]; [11],26%
same,Population Tubulin-Different-Phenotype (%),[1]; [11],22%
same,Total Cell Count,[1]; [11],60
same,Population Apoptotic (%),[1]; [12],52%
same,Population Fragmented Nuclei (%),[1]; [12],21%
same,Population Healthy Nuclei (%),[1]; [12],58%
same,Population Hoechst High Intensity Objects (%),[1]; [12],19%
same,Population Membrane Permeable-Phenotype (%),[1]; [12],22%
same,Population Mitochondria Different-Phenotype (%),[1]; [12],1%
same,Population Mitotic Cells (%),[1]; [12],47%
same,Population Normal (%),[1]; [12],80%
same,Population Pyknosed Nuclei (%),[1]; [12],20%
same,Population Tubulin-Different-Phenotype (%),[1]; [12],31%
same,Total Cell Count,[1]; [12],116
same,Population Apoptotic (%),[1]; [13],33%
same,Population Fragmented Nuclei (%),[1]; [13],16%
same,Population Healthy Nuclei (%),[1]; [13],80%
same,Population Hoechst High Intensity Objects (%),[1]; [13],11%
same,Population Membrane Permeable-Phenotype (%),[1]; [13],12%
same,Population Mitochondria Different-Phenotype (%),[1]; [13],0%
same,Population Mitotic Cells (%),[1]; [13],66%
same,Population Normal (%),[1]; [13],88%
same,Population Pyknosed Nuclei (%),[1]; [13],3%
same,Population Tubulin-Different-Phenotype (%),[1]; [13],35%
same,Total Cell Count,[1]; [13],98
same,Population Apoptotic (%),[1]; [14],77%
same,Population Fragmented Nuclei (%),[1]; [14],19%
same,Population Healthy Nuclei (%),[1]; [14],64%
same,Population Hoechst High Intensity Objects (%),[1]; [14],9%
same,Population Membrane Permeable-Phenotype (%),[1]; [14],11%
same,Population Mitochondria Different-Phenotype (%),[1]; [14],15%
same,Population Mitotic Cells (%),[1]; [14],22%
same,Population Normal (%),[1]; [14],90%
same,Population Pyknosed Nuclei (%),[1]; [14],16%
same,Population Tubulin-Different-Phenotype (%),[1]; [14],44%
same,Total Cell Count,[1]; [14],148
same,Population Apoptotic (%),[1]; [15],25%
same,Population Fragmented Nuclei (%),[1]; [15],27%
same,Population Healthy Nuclei (%),[1]; [15],68%
same,Population Hoechst High Intensity Objects (%),[1]; [15],10%
same,Population Membrane Permeable-Phenotype (%),[1]; [15],5%
same,Population Mitochondria Different-Phenotype (%),[1]; [15],7%
same,Population Mitotic Cells (%),[1]; [15],75%
same,Population Normal (%),[1]; [15],89%
same,Population Pyknosed Nuclei (%),[1]; [15],3%
same,Population Tubulin-Different-Phenotype (%),[1]; [15],52%
same,Total Cell Count,[1]; [15],124
same,Growth Rate,"[2]; 0 h, replicate number 2, timepoint 0 hours",0
same,Growth Rate,[2]; [16],0
same,Growth Rate,[2]; [17],0
same,Growth Rate,[2]; [18],0
same,Growth Rate,[2]; [19],0
same,Growth Rate,[3]; [16],0
same,Growth Rate,[3]; [17],0
same,Growth Rate,[3]; [18],0
same,Growth Rate,[3]; [19],0
